Assay results published in ChEMBL document CHEMBL3862016 (Bioorg Med Chem Lett, 2016).
Active and inactive are the calls of the source. The calls are words filed in the database; no cut-off is given here.

Assays:
Histone deacetylase 1 = Histone deacetylase 1 (Homo sapiens, UniProt Q13547); assay: Inhibition of HDAC1 (unknown origin) assessed as inhibition of fluorogenic peptide deacetylation
Histone deacetylase 3 = Histone deacetylase 3 (Homo sapiens, UniProt O15379); assay: Inhibition of HDAC3 (unknown origin) assessed as inhibition of fluorogenic peptide deacetylation
Sequence of Histone deacetylase 3 (O15379 whole entry): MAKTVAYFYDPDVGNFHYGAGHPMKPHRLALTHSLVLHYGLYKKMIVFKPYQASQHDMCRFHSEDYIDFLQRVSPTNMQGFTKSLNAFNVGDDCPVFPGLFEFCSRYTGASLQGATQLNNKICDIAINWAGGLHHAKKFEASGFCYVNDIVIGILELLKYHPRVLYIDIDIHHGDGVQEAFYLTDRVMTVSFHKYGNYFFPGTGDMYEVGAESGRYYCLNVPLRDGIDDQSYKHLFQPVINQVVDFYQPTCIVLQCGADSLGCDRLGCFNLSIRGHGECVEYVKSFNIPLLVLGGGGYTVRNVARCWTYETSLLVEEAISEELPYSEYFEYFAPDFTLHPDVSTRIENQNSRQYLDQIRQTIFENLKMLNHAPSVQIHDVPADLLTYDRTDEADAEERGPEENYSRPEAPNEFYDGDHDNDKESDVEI

Histone deacetylase 2 = Histone deacetylase 2 (Homo sapiens, UniProt Q92769); assay: Inhibition of HDAC2 (unknown origin) assessed as inhibition of fluorogenic peptide deacetylation
Sequence of Histone deacetylase 2 (Q92769 whole entry): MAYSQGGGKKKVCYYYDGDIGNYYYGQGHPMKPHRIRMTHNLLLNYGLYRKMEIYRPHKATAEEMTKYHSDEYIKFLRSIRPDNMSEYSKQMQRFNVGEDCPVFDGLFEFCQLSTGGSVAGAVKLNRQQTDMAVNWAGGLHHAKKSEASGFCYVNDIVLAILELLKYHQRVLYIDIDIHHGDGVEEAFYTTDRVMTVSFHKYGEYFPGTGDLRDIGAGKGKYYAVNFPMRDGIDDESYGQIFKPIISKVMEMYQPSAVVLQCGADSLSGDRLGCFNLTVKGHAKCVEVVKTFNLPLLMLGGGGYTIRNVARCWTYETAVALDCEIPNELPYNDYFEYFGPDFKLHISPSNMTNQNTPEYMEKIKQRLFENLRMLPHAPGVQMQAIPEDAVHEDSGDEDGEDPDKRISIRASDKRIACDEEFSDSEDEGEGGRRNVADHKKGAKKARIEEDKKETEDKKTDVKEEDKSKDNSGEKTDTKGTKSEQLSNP

[1] = molecular target: T1, Protein deacetylase HDAC6 (Homo sapiens, UniProt Q9UBN7); assay: Inhibition of HDAC6 (unknown origin) assessed as inhibition of fluorogenic peptide deacetylation
T1 sequence (Q9UBN7 whole entry): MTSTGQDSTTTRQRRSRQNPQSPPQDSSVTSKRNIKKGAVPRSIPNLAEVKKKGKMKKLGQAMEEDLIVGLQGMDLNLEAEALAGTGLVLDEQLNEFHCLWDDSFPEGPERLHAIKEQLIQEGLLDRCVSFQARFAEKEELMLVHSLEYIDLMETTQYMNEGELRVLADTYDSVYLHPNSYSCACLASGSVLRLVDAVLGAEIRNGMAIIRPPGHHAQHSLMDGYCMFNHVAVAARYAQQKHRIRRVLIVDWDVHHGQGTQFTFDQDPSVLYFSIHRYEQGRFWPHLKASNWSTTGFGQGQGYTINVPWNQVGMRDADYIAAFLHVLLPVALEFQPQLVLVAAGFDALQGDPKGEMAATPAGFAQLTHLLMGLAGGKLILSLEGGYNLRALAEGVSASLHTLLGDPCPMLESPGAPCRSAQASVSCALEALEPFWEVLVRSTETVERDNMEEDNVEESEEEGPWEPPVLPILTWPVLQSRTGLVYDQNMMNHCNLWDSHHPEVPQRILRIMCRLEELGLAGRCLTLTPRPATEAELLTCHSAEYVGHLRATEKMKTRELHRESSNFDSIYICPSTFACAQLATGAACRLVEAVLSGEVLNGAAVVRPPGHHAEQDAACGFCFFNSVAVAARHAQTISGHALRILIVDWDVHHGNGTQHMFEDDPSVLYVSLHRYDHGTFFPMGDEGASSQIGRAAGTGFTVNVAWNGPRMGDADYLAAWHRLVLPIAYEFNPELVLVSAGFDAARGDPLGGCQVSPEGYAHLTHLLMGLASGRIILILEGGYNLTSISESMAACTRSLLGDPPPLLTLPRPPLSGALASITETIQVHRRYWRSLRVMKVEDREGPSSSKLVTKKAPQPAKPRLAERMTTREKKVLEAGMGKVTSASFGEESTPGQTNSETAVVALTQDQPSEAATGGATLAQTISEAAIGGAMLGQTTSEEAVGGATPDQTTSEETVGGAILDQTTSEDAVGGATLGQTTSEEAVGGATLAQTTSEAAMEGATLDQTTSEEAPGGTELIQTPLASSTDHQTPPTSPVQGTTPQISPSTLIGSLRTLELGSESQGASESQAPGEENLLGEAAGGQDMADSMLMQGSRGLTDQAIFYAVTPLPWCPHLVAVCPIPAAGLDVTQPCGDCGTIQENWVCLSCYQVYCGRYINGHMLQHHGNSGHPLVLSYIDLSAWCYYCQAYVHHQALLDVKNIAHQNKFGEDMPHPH

Androgen receptor = molecular target: T2, Androgen receptor (Homo sapiens, UniProt P10275); assay: Displacement of [3H]mibolerone from androgen receptor (unknown origin) in membranes after 24 hrs by HAP adsorption assay
T2 sequence (P10275 whole entry): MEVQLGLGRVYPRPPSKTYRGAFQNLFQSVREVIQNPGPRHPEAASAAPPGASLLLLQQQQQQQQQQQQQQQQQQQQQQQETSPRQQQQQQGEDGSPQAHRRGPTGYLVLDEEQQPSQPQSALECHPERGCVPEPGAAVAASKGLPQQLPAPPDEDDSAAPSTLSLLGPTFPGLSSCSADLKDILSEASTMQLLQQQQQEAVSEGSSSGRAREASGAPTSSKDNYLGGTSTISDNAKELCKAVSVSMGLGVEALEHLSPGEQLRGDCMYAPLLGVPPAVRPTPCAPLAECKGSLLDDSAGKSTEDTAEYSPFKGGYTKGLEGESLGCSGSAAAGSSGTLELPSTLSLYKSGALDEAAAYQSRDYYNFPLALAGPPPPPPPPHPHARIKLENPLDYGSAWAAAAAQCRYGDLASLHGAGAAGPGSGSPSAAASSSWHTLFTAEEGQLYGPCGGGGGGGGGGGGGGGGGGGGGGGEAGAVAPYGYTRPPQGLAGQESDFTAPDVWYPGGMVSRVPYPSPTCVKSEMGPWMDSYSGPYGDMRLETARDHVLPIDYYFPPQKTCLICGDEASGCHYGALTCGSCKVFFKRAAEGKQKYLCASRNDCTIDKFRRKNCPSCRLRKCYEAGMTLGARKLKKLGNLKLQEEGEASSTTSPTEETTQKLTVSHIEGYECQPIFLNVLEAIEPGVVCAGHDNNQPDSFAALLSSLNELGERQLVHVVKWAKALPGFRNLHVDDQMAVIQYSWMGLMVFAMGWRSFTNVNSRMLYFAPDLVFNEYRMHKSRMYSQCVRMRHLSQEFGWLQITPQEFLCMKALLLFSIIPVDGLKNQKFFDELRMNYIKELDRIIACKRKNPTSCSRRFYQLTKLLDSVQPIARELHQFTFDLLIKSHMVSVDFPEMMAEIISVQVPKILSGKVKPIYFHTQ

[2] = molecular target: T3, Androgen receptor (Homo sapiens) (UniProt P10275); assay: Antagonist activity at AR in human LNCAP cells assessed as suppression of DHT-induced AR protein level measured after 24 hrs relative to control; format: cell-based
T3 sequence (whole entry): T2 sequence (P10275 whole entry)
Method in brief: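 LNCaP cells were stimulated with 10 nM DHT and co-treated with test agent for 24 h. Whole-cell extracts were resolved on an acrylamide gel and immunoblotted for AR and acetylated tubulin, with actin as the loading control. AR protein level was normalized to actin and compared with vehicle-treated cells.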

[3] = Tmax in mouse at 10 mg/kg, ip by HPLC-MS analysis; format: ADME, organism-based; settings: in vivo
Method in brief: (§1)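 Mice dosed iv at 2 mg/kg, or ip or sc at 10 mg/kg. Plasma concentration–time profiles were obtained by sparse sampling with N = 3 per time-point. Parameters (Cmax, Tmax, AUClast, terminal t1/2, CL, Vz, bioavailability) were derived by noncompartmental analysis.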

[4] = Metabolic stability in mouse liver microsomes assessed as compound remaining at 1 uM measured after 30 mins in presence of NADPH by LC-MS/MS analysis; format: ADME; settings: read-out: Stability
[5] = AUClast in mouse at 2 mg/kg, iv by HPLC-MS analysis; format: ADME, organism-based; design: dose 2 mg/kg, route intravenous, time 0 - last; settings: in vivo; method in brief: as §1
[6] = Bioavailability in mouse at 10 mg/kg, ip by HPLC-MS analysis; format: ADME, organism-based; settings: in vivo; method in brief: as §1
UGT [7] = assay: Metabolic stability in human liver microsomes assessed as UGT-mediated glucuronidation of compound by measuring parent compound remaining at 5 uM after 30 mins in presence of UDPGA by LC-MS/MS analysis; format: ADME; settings: read-out: Stability
[8] = Terminal half life in mouse at 10 mg/kg, ip by HPLC-MS analysis; format: ADME, organism-based; settings: in vivo, read-out: beta t1/2 (converted); method in brief: as §1
[9] = Tmax in mouse at 10 mg/kg, sc by HPLC-MS analysis; format: ADME, organism-based; settings: in vivo; method in brief: as §1
[10] = Bioavailability in mouse at 10 mg/kg, sc by HPLC-MS analysis; format: ADME, organism-based; settings: in vivo; method in brief: as §1
[11] = AUClast in mouse at 10 mg/kg, sc by HPLC-MS analysis; format: ADME, organism-based; design: dose 10 mg/kg, time 0 - last, route subcutaneous; settings: in vivo; method in brief: as §1
[12] = Apparent volume of distribution in mouse at 2 mg/kg, iv by HPLC-MS analysis; format: ADME, organism-based; settings: in vivo, read-out: Vz; method in brief: as §1
[13] = Terminal half life in mouse at 2 mg/kg, iv by HPLC-MS analysis; format: ADME, organism-based; settings: in vivo, read-out: beta t1/2 (converted); method in brief: as §1
[14] = Terminal half life in mouse at 10 mg/kg, sc by HPLC-MS analysis; format: ADME, organism-based; settings: in vivo, read-out: beta t1/2 (converted); method in brief: as §1
[15] = Cmax in mouse at 10 mg/kg, ip by HPLC-MS analysis; format: ADME, organism-based; design: dose 10 mg/kg, route intraperitoneal; settings: in vivo; method in brief: as §1
UGT [16] = assay: Metabolic stability in mouse liver microsomes assessed as UGT-mediated glucuronidation of compound by measuring parent compound remaining at 5 uM after 30 mins in presence of UDPGA by LC-MS/MS analysis; format: ADME; settings: read-out: Stability
[17] = Metabolic stability in human liver microsomes assessed as compound remaining at 1 uM measured after 30 mins in presence of NADPH by LC-MS/MS analysis; format: ADME; settings: read-out: Stability
[18] = Tmax in mouse at 2 mg/kg, iv by HPLC-MS analysis; format: ADME, organism-based; settings: in vivo; method in brief: as §1
[19] = Clearance in mouse at 2 mg/kg, iv by HPLC-MS analysis; format: ADME, organism-based; settings: in vivo; method in brief: as §1
[20] = Cmax in mouse at 2 mg/kg, iv by HPLC-MS analysis; format: ADME, organism-based; design: dose 2 mg/kg, route intravenous; settings: in vivo; method in brief: as §1
[21] = AUClast in mouse at 10 mg/kg, ip by HPLC-MS analysis; format: ADME, organism-based; design: dose 10 mg/kg, time 0 - last, route intraperitoneal; settings: in vivo; method in brief: as §1
[22] = Cmax in mouse at 10 mg/kg, sc by HPLC-MS analysis; format: ADME, organism-based; design: dose 10 mg/kg, route subcutaneous; settings: in vivo; method in brief: as §1

Sequence of Histone deacetylase 1 (Q13547 whole entry): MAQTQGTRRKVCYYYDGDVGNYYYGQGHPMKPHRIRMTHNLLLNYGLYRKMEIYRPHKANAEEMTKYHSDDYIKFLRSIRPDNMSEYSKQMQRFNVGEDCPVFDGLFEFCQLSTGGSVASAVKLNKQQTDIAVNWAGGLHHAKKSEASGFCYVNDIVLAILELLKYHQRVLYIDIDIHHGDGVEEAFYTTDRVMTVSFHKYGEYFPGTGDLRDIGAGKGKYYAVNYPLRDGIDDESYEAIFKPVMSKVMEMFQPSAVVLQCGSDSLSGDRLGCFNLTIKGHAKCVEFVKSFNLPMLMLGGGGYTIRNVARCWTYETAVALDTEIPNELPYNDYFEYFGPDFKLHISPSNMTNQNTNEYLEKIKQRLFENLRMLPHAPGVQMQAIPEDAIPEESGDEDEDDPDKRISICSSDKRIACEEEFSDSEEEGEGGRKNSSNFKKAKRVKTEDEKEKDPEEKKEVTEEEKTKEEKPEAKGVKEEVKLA

SMILES	IC50 (Histone deacetylase 1) [µM]	IC50 (Histone deacetylase 3) [µM]	IC50 (Histone deacetylase 2) [µM]	IC50 [1] [µM]	IC50 (Androgen receptor) [µM]	other results
CC1(C)C(=O)N(c2ccc(C#N)c(C(F)(F)F)c2)C(=S)N1c1ccc(C(=O)NCCCCCCNS(N)(=O)=O)c(F)c1	> 100	> 100	> 100	1.12	0.11	
CN1CCc2c(c3ccccc3n2Cc2ccc(C(=O)NO)cc2)C1						inhibition [2]: Active
CC1(C)C(=O)N(c2ccc(C#N)c(C(F)(F)F)c2)C(=S)N1c1ccc(C(=O)NCCCCCCn2cccc(O)c2=S)c(F)c1	> 10	> 10	3.33	> 10	< 0.03	
CC1(C)C(=O)N(c2ccc(C#N)c(C(F)(F)F)c2)C(=S)N1c1ccc(Cn2ccc3cc(/C=C/C(=O)NO)ccc32)c(F)c1	> 100	> 100	> 100	2.03	< 0.03	
CC1(C)C(=O)N(c2ccc(C#N)c(C(F)(F)F)c2)C(=S)N1c1ccc(C(=O)NCCCCCCc2ccc(C(=O)C(F)(F)F)s2)c(F)c1	> 10	> 10	> 10	> 10	0.068	
CC1(C)C(=O)N(c2ccc(C#N)c(C(F)(F)F)c2)C(=S)N1c1ccc(C(=O)OCCCCCC(=O)NO)c(F)c1	3.15	2	1.1	0.002	0.043	
CC1(C)C(=O)N(c2ccc(C#N)c(C(F)(F)F)c2)C(=S)N1c1ccc(C(=O)Nc2ccccc2N)c(F)c1	6.19	5.4	14.1	47.3	0.33	
CC1(C)C(=O)N(c2ccc(C#N)c(C(F)(F)F)c2)C(=S)N1c1ccc(/C=C/C(=O)Nc2ccccc2N)c(F)c1	> 100	20.2	> 100	60	0.23	
CC1(C)C(=O)N(c2ccc(C#N)c(C(F)(F)F)c2)C(=S)N1c1ccc(C(=O)NCCCCCCn2cccc(O)c2=O)c(F)c1	> 100	> 100	> 100	> 100	0.25	
CC1(C)C(=O)N(c2ccc(C#N)c(C(F)(F)F)c2)C(=S)N1c1ccc(C(=O)NCCCCCCC(=O)Nc2ccccc2N)c(F)c1	> 10	0.28	3.37	> 10	< 0.03	
CC1(C)C(=O)N(c2ccc(C#N)c(C(F)(F)F)c2)C(=S)N1c1ccc(C(=O)NCCCn2cccc(O)c2=O)c(F)c1	> 100	> 100	> 100	14	0.56	
CC1(C)C(=O)N(c2ccc(C#N)c(C(F)(F)F)c2)C(=S)N1c1ccc(C(=O)NCCCNS(N)(=O)=O)c(F)c1	> 100	> 100	> 100	> 100	0.35	
CC1(C)C(=O)N(c2ccc(C#N)c(C(F)(F)F)c2)C(=S)N1c1ccc(C(=O)NCCCCCC(=O)NO)c(F)c1	2.89	1.83	2.25	0.036	< 0.03	Tmax [3]: 60 min; remaining at 0.5 h, 1 µM [4]: 21.9%; AUC(0-t) [5]: 206 nM·h; bioavailability [6]: 82.1%; remaining at 0.5 h, 5 µM (UGT [7]): 97.6%; half-life [8]: 660 min; Tmax [9]: 30 min; bioavailability [10]: 100%; AUC(0-t) [11]: 1030 nM·h; Vd [12]: 10.3 L/kg; half-life [13]: 25.6 min; half-life [14]: 205 min; Cmax [15]: 0.419 µM; remaining at 0.5 h, 5 µM (UGT [16]): 46.1%; remaining at 0.5 h, 1 µM [17]: 29.1%; Tmax [18]: 4.98 min; clearance [19]: 16.7 L/h/kg; Cmax [20]: 0.706 µM; AUC(0-t) [21]: 846 nM·h; Cmax [22]: 0.269 µM
CC1(C)C(=O)N(c2ccc(C#N)c(C(F)(F)F)c2)C(=S)N1c1ccc(C(=O)NCCOCCC(=O)NO)c(F)c1	58.1	49.2	86.5	0.495	0.078	
